Assay outcomes from PubChem.
MDM2 E3 inh – inhibitors of human Mdm2 E3 ubiquitin ligase; 0.11% of 210,000 active; Q00987; cell-based MDM2 ubiquitination luciferase reporter, 2 h; 0 = plate control, 100 = twice control, blank-subtracted; signal enhancement, % at 5 µM; AID 1230;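 active = signal enhancement of 30% or more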;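 also: luminescence tracks abundance of the self-degrading MDM2-luciferase fusion protein; higher signal means inhibition of MDM2 E3 ligase activity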
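Material: Stable MDM2–luciferase fusion reporter cells | Amount: 2000 cells seeded into each well | Dosing: One concentration, 5 µM, with 0.2% DMSO | Incubation: 4 h cell settling then 2 h compound exposure, 37 °C | Measured by: Luciferase luminescence | Read-out basis: % enhancement relative to plate controls after blank subtraction | Benchmarks: Control and blank well means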
STAT1 activator – increases IFN-gamma driven STAT1 reporter signal | activation (% of control), % at 5.5 µM | NIH 3T3 STAT1-luciferase reporter, luminescence; 100% = IFN-gamma alone, no compound | AID 932 | 2.6% of 200,000 active;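 active = activation above the screen-wide mean activation plus 3 SD, cut at about 130% in these data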;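 also: raw ratio to IFN-gamma control signal so 100% means no change and 0% no light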
p97 ATPase inh – inhibitors of human p97 ATPase. 0.42% of 220,000 active. recombinant p97 ATPase, Kinase-Glo ATP luminescence, 3 h. P55072. AID 1481. inhibition, % at 8 µM; in the data active = inhibition above about 15%;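 also: 0% = DMSO vehicle and 100% = wells lacking enzyme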
APP 5'UTR act – activates APP 5'UTR luciferase reporter. SH-SY5Y APP 5'UTR luciferase reporter, luminescence; zero percent = DMSO vehicle wells. AID 1276. activation, % at 2 µM. 1% of 190,000 active;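 active = activation above a set limit, based on mean plus 3 SD of controls, cut at about 140% in these data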
Wee1 degr inh – human Wee1 degradation inhibition, primary screen | reporter increase, % at 5 µM | HeLa Luc-Wee1K328M stability, luciferase luminescence; 100% = proteasome inhibitor MG132 effect | 1.2% of 220,000 active;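 active = activation above the mean of all tested compounds plus 3 SD, set per screening run, cut at about 8.8% in these data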;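 also: cells exposed to compound for 20 h before luminescence read; 0% = DMSO alone and 100% = MG132 at 30 µM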
Target sequence (P30291 whole entry K328M): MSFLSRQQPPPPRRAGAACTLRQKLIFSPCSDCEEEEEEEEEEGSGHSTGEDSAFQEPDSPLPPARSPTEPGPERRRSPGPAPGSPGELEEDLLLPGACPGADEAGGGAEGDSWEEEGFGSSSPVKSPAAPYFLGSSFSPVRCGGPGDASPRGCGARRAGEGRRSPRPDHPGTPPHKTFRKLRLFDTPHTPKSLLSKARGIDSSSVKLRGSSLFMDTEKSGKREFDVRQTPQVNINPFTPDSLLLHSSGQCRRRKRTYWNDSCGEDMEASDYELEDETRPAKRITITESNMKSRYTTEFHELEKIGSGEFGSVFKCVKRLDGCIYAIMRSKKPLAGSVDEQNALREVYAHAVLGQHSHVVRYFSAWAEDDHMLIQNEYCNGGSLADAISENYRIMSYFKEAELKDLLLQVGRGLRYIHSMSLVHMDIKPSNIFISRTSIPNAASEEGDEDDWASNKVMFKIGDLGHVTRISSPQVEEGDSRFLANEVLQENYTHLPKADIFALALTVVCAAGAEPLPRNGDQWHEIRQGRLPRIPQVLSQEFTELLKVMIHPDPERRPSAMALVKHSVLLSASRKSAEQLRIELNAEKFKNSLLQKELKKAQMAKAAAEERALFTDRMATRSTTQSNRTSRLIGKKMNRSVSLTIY
NF-kB expr up – compounds increasing NF-kB expression in human neuronal cells. 1.6% of 190,000 active. NF-kB reporter expression; hits give high values. fold change at 12.5 µM; in the data active = fold change above about 3.3
p97 inh conf – human p97 ATPase inhibition, confirmation; shares compounds with p97 ATPase inh; recombinant p97 ATPase, Kinase-Glo ATP luminescence; inhibition, % at 8 µM; 44% of 760 active; AID 1517;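 active = percent inhibition of p97 ATPase above a set limit, the primary screen's mean plus 3 SD, cut at about 15% in these data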;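 also: 0% = DMSO wells and 100% = wells lacking p97 protein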
* hit, by the source's call; · = no result given. The list is not random: actives were taken first. Their share in the collection is about 4.6%.

SMILES	MDM2 E3 inh	STAT1 activator	p97 ATPase inh	APP 5'UTR act	Wee1 degr inh	NF-kB expr up	p97 inh conf
CCn1cc(CN2CCc3c([nH]c4ccccc34)C2c2cccc(OC)c2)c(C)n1 (centres undefined)	-7	102	0	8	3	0.86	·
CN(C)CC(O)CN1C(=O)NC(C)(C)C1=O (centres undefined)	5	104	0	-3	-2	1.3	·
CCCCc1ccc(NS(=O)(=O)c2cccs2)cc1	-2	100	2	0	6	1	·
O=[N+]([O-])c1c(NCc2ccccc2)cc(N2CCc3ccccc3C2)c2nonc12	-13	107	2	21	0	1	·
COC(=O)c1ccc(NC(=O)COc2ccc([N+](=O)[O-])cc2)cc1	-17	·	0	·	-5	·	·
CCC(C)NCC(=O)Nc1ccc(S(N)(=O)=O)cc1 (centres undefined)	-4	110	7	12	-2	1	·
COc1ccc(OCC(=O)N/N=C(\C)c2cccs2)cc1	-8	·	-2	·	0	·	·
Cc1[nH][nH]c(=O)c1C(c1ccc(-c2cccc(C(=O)O)c2)o1)c1c(C)[nH][nH]c1=O	2	121	19*	11	4	1.2	12
Cc1cccc(NC(=O)c2sc(NC(=O)c3ccco3)c(C#N)c2C)c1C	-7	94	16*	-11	1	1.1	10
CC(C)CCNC(=O)CN(C(=O)CCC(=O)Nc1ccccn1)c1ccc(F)c(Cl)c1	-13	111	1	-15	1	1.1	·
CC(SCC(=O)NC(C)C1CC2CCC1C2)C(=O)O (centres undefined)	-2	98	5	27	3	1.3	·
N/C(=N\NC(=O)c1cccc(F)c1)c1cc2ccccc2oc1=O	1	·	16*	·	-3	·	8
CCOC(=O)C1=C(C)N(C)C(=S)NC1c1ccccc1 (centres undefined)	-3	105	1	-11	3	1.2	·
NNC(=O)c1ccc2ccccc2n1	-4	98	0	24	-1	1.2	·
O=c1cc(-c2ccccc2Cl)oc2ccc([N+](=O)[O-])c(O)c12	·	93	5	-6	6	1.6	·
CCCCn1c(NS(=O)(=O)c2ccccc2)c(S(=O)(=O)c2ccc(C)cc2)c2nc3ccccc3nc21	-20	93	25*	9	-1	0.8	29*
Clc1ccc(-c2nnc(-c3ccccc3)c(-c3ccccc3)n2)cc1	-26	·	3	·	0	·	·
Cc1ccc(NC(=O)c2c([N+](=O)[O-])c(C(C)(C)C)nn2C)c(C)c1	-1	101	-3	6	4	0.89	·
O=c1c2c3nc4ccccc4nc3n(Cc3ccccc3)c2ncn1Cc1ccco1	-11	110	16*	-9	-1	2.3	34*
CCOC(=O)c1c(C)[nH]c(C(=O)OCCOc2ccc(Cl)cc2)c1C	·	97	1	18	0	1.1	·
Fc1ccccc1-c1nc(NCc2ccco2)c2ccccc2n1	-4	97	22*	-5	1	0.9	28*
CCCCCn1c(NC(=O)c2ccco2)c(S(=O)(=O)c2ccc(C)cc2)c2nc3ccccc3nc21	-13	98	26*	3	0	0.67	10
O=C(NC(=S)Nc1cccnc1)c1cccs1	-9	116	2	-2	-1	1.5	·
O=C(Cc1ccccc1)NCCC1=CCCCC1	-1	102	3	-28	-2	1.2	·
C/C(=N\NC(=O)C(N)=O)c1ccc(Br)cc1	-1	94	-4	4	1	1.4	·
SMILES	MDM2 E3 inh	STAT1 activator	p97 ATPase inh	APP 5'UTR act	Wee1 degr inh	NF-kB expr up	p97 inh conf
COc1ccccc1NC(=O)Cn1nc(Cc2cccnc2)c2ccccc2c1=O	1	·	7	·	3	·	·
CC1=C(C(=O)OCC(C)C)C(c2cccs2)NC(=S)N1 (centres undefined)	-15	93	2	-6	1	1.5	·
Cn1cc(C(=O)c2ccc(Cl)cc2Cl)cc1C(=O)N/N=C(\N)COc1ccc(Cl)cc1	·	·	18*	·	0	·	20*
CCOC(=O)C1=C(c2ccccc2)NC(N)=NC1c1ccc(OCc2ccc(Cl)cc2)c(OC)c1 (centres undefined)	-5	·	20*	·	-4	·	28*
O=C(CNC(=O)c1ccc(F)cc1)N/N=C/c1ccc(O)c([N+](=O)[O-])c1	-14	101	22*	-39	0	0.98	5
Nc1c(C(=O)N/N=C/c2cccnc2)oc2nc(-c3ccco3)cc(-c3ccco3)c12	-10	·	17*	·	3	·	4
COc1ccc(N(C(=O)CNC(=O)c2cccs2)C(C(=O)NC2CCCC2)c2cccnc2)cc1 (centres undefined)	-1	95	-1	5	0	0.89	·
Cc1cc(C)c2nc(SCC(=O)NNC(=O)c3ccco3)c(C)cc2c1	-9	100	15*	13	1	1.1	16*
CCn1nc([N+](=O)[O-])c(C(C#N)c2nc3cc(C(F)(F)F)ccc3s2)c(Cl)c1=O (centres undefined)	-19	95	35*	-12	6	1	42*
COc1ccc(Cl)cc1NC(=S)NNC(=O)C1(C)CC1(Cl)Cl (centres undefined)	-14	96	2	10	0	1.2	·
COc1cc(/C=C2\C(=O)N(c3ccccc3)N=C2C)ccc1Oc1ccc([N+](=O)[O-])cc1[N+](=O)[O-]	-5	96	18*	17	4	1.7	9
Cc1ccc(S(=O)(=O)CCC(=O)OCC(=O)c2c(C)[nH]c3ccccc23)cc1	-5	96	20*	-5	1	1.1	14
CCCCn1c(NC(=O)c2ccco2)c(S(=O)(=O)c2ccc(C)cc2)c2nc3ccccc3nc21	-10	99	27*	-9	-1	1.2	8
ClCc1cc2ccccc2nc1Cl	2	93	-4	4	1	1.3	·
COc1ccc(C(=O)N/N=C(\C)c2ccc3c(c2)C2C=CCC2C(c2ccccc2)N3)cc1 (centres undefined)	4	105	0	8	1	0.84	·
CCC(C)N1CNc2c(c(=O)[nH]c(=S)n2-c2cccc(C)c2)C1 (centres undefined)	3	97	0	4	3	0.99	·
COC(=O)c1ccccc1NC(=S)NC(=O)c1ccccc1C	-1	93	36*	6	-2	0.66	39*
O=C(Nc1ccccc1)C1CC2CCCC(C1)C2=O (centres undefined)	-6	95	17*	9	-2	0.95	6
Cn1ccs/c1=N\S(=O)(=O)c1ccc(F)cc1	2	101	18*	-16	0	1	1
